LMPTP inh: blocks human LMPTP phosphatase; AID 651560; recombinant LMPTP-A, OMFP fluorogenic substrate, fluorescence intensity; P24666; hit rate 0.22% among 360,000; inhibition, % at 20 µM;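 active = compounds that cut the enzyme signal by at least half of the control window in the single-dose screen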
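Buffer or medium: Bis-Tris pH 6.0, DTT, detergent; Assay system: LMPTP-A enzyme; Quantity: 0.625 nM enzyme; Detection: endpoint fluorescence intensity; Times: 50 min dark incubation at room temperature; Controls: substrate-only low control, DMSO enzyme-plus-substrate high control; Doses: single 20 µM dose; Read-out: percent inhibition versus substrate-only and uninhibited controls; Reagent: 400 µM OMFP.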
STEP inh: inhibitors of human striatal-enriched phosphatase STEP. AID 588621. P54829. hit rate 0.25% among 360,000. inhibition, % at 20 µM. recombinant STEP, OMFP fluorogenic substrate, fluorescence;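 active = inhibition at 20 µM, scaled per plate between control wells, above about 37%, limit read from the data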
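System: STEP (striatal-enriched tyrosine phosphatase) enzyme, cell-free; medium: Bis-Tris pH 6.0 buffer with DTT, detergent; dosing: 20 µM, 1% DMSO; times: reaction 20 min, ambient temperature; detection: fluorescence, 480/540 nm; read-out basis: normalized % inhibition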
Scp1 inh: Scp-1 (human) phosphatase inhibition. Q9GZU7. Recombinant Scp1, phosphopeptide, malachite green phosphate absorbance. inhibition, % at 20 µM. hit rate 0.88% among 340,000. AID 493091;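 active = inhibition above about 50% at 20 µM, limit read from the data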
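assay system = SCP-1 phosphatase catalytic domain, residues 76-261 | buffer or medium = 50 mM Tris acetate pH 5.5, 0.005% Tween-20, 10 mM MgCl2 | incubation = enzyme reaction 45 min at room temperature, colour 5 min, stabilisation 30 min | signal = Phosphate-binding colour reagent, absorbance read at 630 nm | measure = % inhibition at 20 µM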
SUMO1 PPI mod: modulators of human SUMO1-mediated protein-protein interactions; hit rate 0.33% among 360,000; AID 602429; P63165; SUMO1 binding to a labelled peptide, TR-FRET, 1 h; inhibition, % at 20 µM; in the data active = inhibition above about 37%
Rpn11 inh: Rpn11 (human) deubiquitinase inhibition; inhibition, % at 20 µM; AID 588493; human 26S proteasome, Ub4-pepOG fluorescence polarization; 20S core pre-blocked with epoxomicin; hit rate 0.59% among 360,000; O00487;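 active = inhibition at 20 µM, scaled to each plate's controls, above about 33%, limit read from the data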
DNMT1 inh: DNMT1 (human) enzyme inhibition. P26358. hit rate 0.83% among 360,000. AID 588458. DNMT1 molecular beacon, Hinp1I cleavage, fluorescence. inhibition (reported as % activation of signal), % at 10 µM; in the data active = inhibition above about 50%
Target sequence (P26358 504-1616 limits assumed): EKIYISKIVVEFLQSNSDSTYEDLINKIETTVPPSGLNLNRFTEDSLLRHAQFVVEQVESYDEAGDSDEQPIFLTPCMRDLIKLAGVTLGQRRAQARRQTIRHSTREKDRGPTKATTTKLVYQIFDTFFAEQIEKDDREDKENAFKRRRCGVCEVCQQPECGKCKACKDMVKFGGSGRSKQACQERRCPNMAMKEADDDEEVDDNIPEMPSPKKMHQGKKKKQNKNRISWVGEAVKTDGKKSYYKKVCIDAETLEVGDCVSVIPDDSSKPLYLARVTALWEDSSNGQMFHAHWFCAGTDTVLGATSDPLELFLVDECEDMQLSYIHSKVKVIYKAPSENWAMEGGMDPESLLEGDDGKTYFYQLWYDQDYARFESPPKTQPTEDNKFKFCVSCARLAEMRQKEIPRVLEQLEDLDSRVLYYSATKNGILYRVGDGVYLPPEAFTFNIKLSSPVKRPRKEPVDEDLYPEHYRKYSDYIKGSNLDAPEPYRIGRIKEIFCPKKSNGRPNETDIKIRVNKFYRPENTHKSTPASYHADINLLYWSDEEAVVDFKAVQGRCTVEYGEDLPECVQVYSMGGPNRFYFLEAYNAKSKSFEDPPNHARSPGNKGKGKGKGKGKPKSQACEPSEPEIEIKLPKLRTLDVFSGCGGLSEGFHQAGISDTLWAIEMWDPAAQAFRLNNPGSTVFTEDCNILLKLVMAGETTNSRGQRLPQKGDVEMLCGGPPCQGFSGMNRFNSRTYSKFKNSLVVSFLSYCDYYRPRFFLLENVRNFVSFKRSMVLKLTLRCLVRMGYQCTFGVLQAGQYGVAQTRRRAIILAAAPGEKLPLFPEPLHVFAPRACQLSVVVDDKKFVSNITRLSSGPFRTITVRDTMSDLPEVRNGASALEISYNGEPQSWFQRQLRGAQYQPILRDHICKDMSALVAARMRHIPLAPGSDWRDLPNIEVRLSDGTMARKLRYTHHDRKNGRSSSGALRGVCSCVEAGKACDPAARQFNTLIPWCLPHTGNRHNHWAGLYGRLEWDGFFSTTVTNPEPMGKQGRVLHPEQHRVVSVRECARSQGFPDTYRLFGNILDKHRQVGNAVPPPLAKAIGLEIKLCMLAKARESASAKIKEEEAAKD
Scp-1 conf: confirmation of human Scp-1 phosphatase inhibitors; inhibition, % at 20 µM; recombinant SCP-1 catalytic domain, phosphate release, malachite green absorbance; hit rate 61% among 2,500; AID 540281; shares compounds with Scp1 inh
MG interference: colorimetric interference in Scp-1 counter-screen; 2,500 tested, under 10 active; apparent inhibition (interference), % at 20 µM; shares compounds with Scp1 inh; Colorimetric interference counterscreen, malachite green absorbance 630 nm;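 also: compounds added after enzyme reaction finished so only phosphate colour detection is probed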
Scp1 DSF: binds human Scp-1, shifting its melting temperature; shares compounds with Scp1 inh; Recombinant SCP1, Sypro Orange thermal shift Tm; thermal shift relative to vanadate control, % at 40 µM; hit rate 25% among 1,500; AID 540329;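 active = substances whose mean melting-temperature shift, as a percentage of the reference inhibitor's shift, reaches about 5.3%, limit read from the data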
A number is an active result; 0 = inactive; - = no result shown. Compounds with a hit are over-represented: about 2.3% of the library has one in this group of screens.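 The calls were made as follows, unless noted: active = inhibition of at least 30% at 20 µM; inactive = the rest.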

SMILES | LMPTP inh | STEP inh | Scp1 inh | SUMO1 PPI mod | Rpn11 inh | DNMT1 inh | Scp-1 conf | MG interference | Scp1 DSF
COc1ccc(N2CC(C(=O)N/N=C/c3ccccc3)CC2=O)cc1 (configuration not stated) | 0 | 0 | 0 | 0 | 0 | 0 | 0 | 0 | -
Cc1cc(C(=O)COC(=O)c2cc(Cl)c(O)c(Cl)c2)c(C)n1C | 0 | 0 | 55 | 0 | 0 | 55 | 36 | 0 | 9.4
Cc1cc(C)n2nc(C(=O)OCC(=O)c3cc(C)n(C)c3C)nc2n1 | 0 | 0 | 52 | 0 | 0 | 0 | 58 | 0 | 0
COC(=O)c1ccn(CC(=O)NC2CCCCC2)n1 | 0 | 0 | 66.0 | 0 | 0 | 0 | 48.1 | 0 | 0
Cn1cc(C=CC(=O)O)c2nccnc21 | 0 | 0 | - | 0 | 0 | 0 | - | - | -
O=C(N/N=C/c1cccnc1)c1ccccc1Cl | 0 | 0 | 0 | 0 | 0 | 0 | - | - | -
CCOC(=O)[C@]12CCC=C1N(Cc1ccccc1)C(=O)[C@H](CC(=O)NCCCCc1ccccc1)C2 | 0 | - | - | 0 | - | - | - | - | -
O=C(N/N=C\c1cccnc1)c1cc(-c2ccc(Cl)s2)[nH]n1 | 0 | 0 | 61.5 | 0 | 0 | 0 | 53.5 | 0 | 0
Cc1ccc(C(=O)O)cc1-c1ccc(/C=C2\SC(=O)N(CC(=O)Nc3ccccc3)C2=O)o1 | 0 | 0 | 72.7 | 0 | 0 | 67.2 | 83.6 | 0 | 10.2
COC(=O)c1ccc2nc(-c3ccc(Cl)cc3)c(Cc3ccc(OC)cc3C)n2c1 | 0 | - | - | 0 | - | - | - | - | -
COc1cc2c(cc1NC(=O)CSc1nc3ccccc3[nH]1)oc1ccccc12 | 0 | 0 | 72.5 | 0 | 0 | 0 | 41.5 | 0 | 0
CN(C)c1ccc(/C=C/c2cccc[n+]2[O-])cc1 | 0 | 0 | 0 | 0 | 0 | 0 | - | - | -
CC(NC(=O)c1ccc(S(=O)(=O)Nc2ccccc2Cl)cc1)c1ccncc1 (configuration not stated) | 0 | 0 | 0 | 0 | 0 | 0 | - | - | -
Cc1ccc2nc(SCC(=O)N(CC(C)C)c3c(N)n(Cc4ccccc4)c(=O)[nH]c3=O)[nH]c2c1 | 0 | 0 | 88.3 | 0 | 0 | 0 | 0 | 0 | -
CN1C(=O)C(C)(C)c2cc(S(=O)(=O)N3CCCC(C(=O)NCc4ccccc4Cl)C3)ccc21 (configuration not stated) | 0 | 0 | 0 | 0 | 0 | 0 | - | - | -
O=C(O)c1c[nH]c2c([N+](=O)[O-])cccc2c1=O | 0 | 0 | 82.7 | 0 | 0 | 0 | 53.5 | 0 | 0
C/C(=N\NC(=O)c1ccccc1O)c1ccc(NC(=O)c2ccccc2)cc1 | 0 | 0 | 67.5 | 0 | 0 | 0 | 69.2 | 0 | 0
COc1cc(S(=O)(=O)Nc2ccc(C)cc2)ccc1NC(=O)c1ccncc1 | 0 | 0 | 54.0 | 0 | 0 | 0 | 0 | 0 | -
COc1ccc(OC)c(NC(=O)CN(C)CC(=O)Nc2ccccc2Cl)c1 | 0 | 0 | 58 | 0 | 0 | 0 | 0 | 0 | -
CCn1c(SCC(=O)Nc2oc(C)c3c(C)n[nH]c(=O)c23)nc2sc(C)c(C)c2c1=O | 0 | 0 | 66 | 0 | 0 | 0 | 0 | 0 | -
Cc1ccc(S(=O)(=O)N2CCCCC2)cc1NC(=O)Cn1cnc2c1c(=O)n(C)c(=O)n2C | 0 | 0 | 0 | 0 | 0 | 0 | - | - | -
CC(C)[C@H](NS(=O)(=O)c1cccc(Cl)c1)C(=O)OCC(=O)NC(=O)CN1CCCC1=O | 0 | 0 | 57 | 0 | 0 | 0 | 42 | 0 | 0
CN(C)S(=O)(=O)c1ccc(C(=O)Nc2ccn(C)n2)cc1 | 0 | 0 | 0 | 0 | 0 | 0 | - | - | -
O=S(=O)(c1cccc2cnccc12)N1CCNCC1 | 0 | 0 | 59.5 | 0 | 0 | 0 | 0 | 0 | -
Cc1ccc(C)c(C(=O)Nc2ccncc2)c1 | 0 | 0 | 78.1 | 0 | 0 | 0 | 0 | 0 | -
SMILES | LMPTP inh | STEP inh | Scp1 inh | SUMO1 PPI mod | Rpn11 inh | DNMT1 inh | Scp-1 conf | MG interference | Scp1 DSF
C[C@H](CO)N1C[C@H](C)[C@@H](CN(C)Cc2ccncc2)Oc2c(NS(=O)(=O)c3ccc(F)cc3)cccc2C1=O | 0 | 0 | 59.1 | 0 | 0 | 0 | 0 | 0 | -
O=C1CC(=O)N2N=C(c3ccc([N+](=O)[O-])cc3)SC2=N1 | 0 | 0 | 69.0 | 0 | 0 | 0 | 67.9 | 0 | 6.2
O=C(CCS(=O)(=O)c1ccc(Br)cc1)Nc1ccc(Cl)cc1F | 0 | 0 | 0 | 0 | 0 | 0 | - | - | -
COc1ccccc1NC(=O)c1nn(-c2ccc(Cl)cc2)ccc1=O | 0 | 0 | 97.5 | 0 | 0 | 0 | 75.8 | 0 | 0
CC(C)C(NC(=O)c1ccc(C(C)(C)C)cc1)C(=O)Nc1ccc(N2CCOCC2)cc1 (configuration not stated) | 0 | 0 | 0 | 0 | 0 | 0 | - | - | -
CC(NC(=O)/C(C#N)=C/c1ccc(OCC(=O)O)cc1)c1ccccc1 (configuration not stated) | 0 | 0 | 98 | 0 | 0 | 0 | 40 | 0 | 0
CCC(C)Sc1cc(-c2nc3ccccn3c2NC2CCCCC2)ccc1OC (configuration not stated) | 0 | 0 | 0 | 0 | 0 | 0 | - | - | -
CCCCCC(=O)Nc1cccc(C2=NOC3(C2)C[C@@H](C(N)=O)N(C(=O)c2ccc(Cl)cc2)C3)c1 (some centres not stated) | 0 | 0 | 66 | 0 | 0 | 0 | 0 | 0 | -
COc1ccc(NC(=O)CSc2nc(-c3ccco3)nc3cc(=O)[nH]n23)cc1Cl | 0 | 0 | 53.2 | 0 | 0 | 0 | 0 | 0 | -
CCNc1nc(NCC)n2c(SCC(=O)Nc3cccc(Cl)c3)nnc2n1 | 0 | 0 | 53.8 | 0 | 0 | 0 | 50.1 | 0 | 0
COc1ccc2oc(=O)c(/C(C)=N/Nc3ccccc3)cc2c1 | 0 | 0 | 0 | 0 | 0 | 0 | - | - | -
COc1ccc(CNC(=O)c2ccccc2SCC(=O)NCc2ccco2)cc1 | 0 | 0 | 0 | 0 | 0 | 0 | - | - | -
Cc1cc(C(=O)O)ccc1-c1ccc(/C=C2\NC(=O)N(Cc3ccccc3Cl)C2=O)o1 | 0 | 0 | 64.9 | 0 | 0 | 63.8 | 74.6 | 0 | 9.3
O=C1CC(=O)Nc2cc(S(=O)(=O)N3CCOc4ccc(Cl)cc43)ccc2N1 | 0 | 0 | 0 | 0 | 0 | 0 | - | - | -
S=C(c1ccc(Cl)cc1)N1CCN(Cc2ccccc2)CC1 | 0 | 0 | 0 | 0 | 0 | 0 | - | - | -
COc1ccccc1NC(=O)CSc1ccc(-c2ccccn2)nn1 | 0 | 0 | 0 | 0 | 0 | 0 | - | - | -
O=C(c1cc(COc2ccc(F)c(F)c2)on1)N1CCN(C2CCCCC2)C(=O)C1 | 0 | 0 | 0 | 0 | 0 | 0 | - | - | -
